{"source": "ChEMBL document CHEMBL4699426", "about": "“A practical synthesis of amino limonin/deoxylimonin derivatives as effective mitigators against inflammation and nociception” (2020)", "key": {"Mus musculus [1]": {"tested_on": "Mus musculus", "assay": "Antiinflammatory activity in po dosed ICR mouse model of carrageenan-induced paw edema assessed as paw edema inhibition rate pretreated with compound followed by carrageenan challenge and measured after 4 hrs post-treatment by dial thickness gage", "assay_type": "functional, organism-based", "conditions": "dose mg/kg 25-100, time 4.0 hrs", "in_short": "(§1)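 ICR male mice, 8 per group, randomized, acclimated at least one week, 12 h light/dark, 22 ± 1 °C. Dosed intragastrically at 25, 50 or 100 mg/kg; indomethacin 22 mg/kg i.g. as reference; olive oil as vehicle. 30 min later, 1% fresh carrageenan in saline injected subplantar into right hind paw. Paw thickness read by dial gauge before injection and at 1, 2, 3 and 4 h; percent increase over pre-injection value.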"}, "Mus musculus [2]": {"tested_on": "Mus musculus", "assay": "Antiinflammatory activity in ICR mouse model of carrageenan-induced paw edema assessed as paw edema inhibition rate at 25 mg/kg, po pretreated with compound followed by carrageenan challenge and measured after 1 hr post-treatment by dial thickness gage", "assay_type": "functional", "in_short": "as §1"}, "Mus musculus [3]": {"tested_on": "Mus musculus", "assay": "Antiinflammatory activity in ICR mouse model of carrageenan-induced paw edema assessed as paw edema inhibition rate at 100 mg/kg, po pretreated with compound followed by carrageenan challenge and measured after 3 hrs post-treatment by dial thickness gage", "assay_type": "functional", "in_short": "as §1"}, "Mus musculus [4]": {"tested_on": "Mus musculus", "assay": "Antiinflammatory activity in ICR mouse model of carrageenan-induced paw edema assessed as paw edema inhibition rate at 25 mg/kg, po pretreated with compound followed by carrageenan challenge and measured after 3 hrs post-treatment by dial thickness gage", "assay_type": "functional", "in_short": "as §1"}, "Mus musculus [5]": {"tested_on": "Mus musculus", "assay": "Antiinflammatory activity in ICR mouse model of carrageenan-induced paw edema assessed as paw edema inhibition rate at 100 mg/kg, po pretreated with compound followed by carrageenan challenge and measured after 2 hrs post-treatment by dial thickness gage", "assay_type": "functional", "in_short": "as §1"}, "Mus musculus [6]": {"tested_on": "Mus musculus", "assay": "Analgesic activity in mouse model of acetic-acid-induced writhing assessed as inhibition of writhing numbers at 70 mg/kg, po pretreated with compound followed by acetic acid challenge and measured after 30 mins relative to control", "assay_type": "functional", "conditions": "0.5 h", "in_short": "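Acetic acid writhing in mice. Oral dosing (70 mg/kg test compounds or limonin; 200 mg/kg aspirin); vehicle controls got 0.5% CMC-Na. 30 min later 0.6% acetic acid, 10 ml/kg i.p. Each animal held in its own box and observed for 15 min; writhing and stretching counted; result as percent change from vehicle writhing controls.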"}, "Mus musculus [7]": {"tested_on": "Mus musculus", "assay": "Antiinflammatory activity in ICR mouse model of carrageenan-induced paw edema assessed as paw edema inhibition rate at 50 mg/kg, po pretreated with compound followed by carrageenan challenge and measured after 1 hr post-treatment by dial thickness gage", "assay_type": "functional", "in_short": "as §1"}, "Mus musculus [8]": {"tested_on": "Mus musculus", "assay": "Antiinflammatory activity in ICR mouse model of carrageenan-induced paw edema assessed as paw edema inhibition rate at 50 mg/kg, ig pretreated with compound followed by carrageenan challenge and measured after 4 hrs post-treatment by dial thickness gage", "assay_type": "functional", "conditions": "po", "in_short": "as §1"}, "Mus musculus [9]": {"tested_on": "Mus musculus", "assay": "Antiinflammatory activity in ICR mouse model of carrageenan-induced paw edema assessed as paw edema inhibition rate at 100 mg/kg, po pretreated with compound followed by carrageenan challenge and measured after 1 hr post-treatment by dial thickness gage", "assay_type": "functional", "in_short": "as §1"}, "Mus musculus [10]": {"tested_on": "Mus musculus", "assay": "Antiinflammatory activity in mouse model of xylene-induced ear swelling assessed as inhibition of swelling by measuring weight of the ear at 100 mg/kg, ig pretreated for 90 mins followed by xylene challenge and measured after 30 mins relative to control", "assay_type": "functional", "conditions": "po, 2 h, time 120 min", "in_short": "(§2)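 Xylene ear swelling in mice. Test compounds 100 mg/kg i.g., naproxen 150 mg/kg i.g., all suspended in 0.5% CMC-Na; vehicle group got CMC-Na alone. 90 min after dosing, 25 ul xylene applied to both surfaces of right ear; left ear unstimulated. Killed 30 min later; 8 mm punches from both ears weighed; swelling taken against left ear weight.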"}, "Mus musculus [11]": {"tested_on": "Mus musculus", "assay": "Antiinflammatory activity in ICR mouse model of carrageenan-induced paw edema assessed as paw edema inhibition rate at 25 mg/kg, po pretreated with compound followed by carrageenan challenge and measured after 2 hrs post-treatment by dial thickness gage", "assay_type": "functional", "in_short": "as §1"}, "Mus musculus [12]": {"tested_on": "Mus musculus", "assay": "Antiinflammatory activity in ICR mouse model of carrageenan-induced paw edema assessed as paw edema inhibition rate at 25 mg/kg, po pretreated with compound followed by carrageenan challenge and measured after 4 hrs post-treatment by dial thickness gage", "assay_type": "functional", "conditions": "2 h, dose mg/kg 25-100", "in_short": "as §1"}, "Mus musculus [13]": {"tested_on": "Mus musculus", "assay": "Antiinflammatory activity in ICR mouse model of carrageenan-induced paw edema assessed as paw edema inhibition rate at 100 mg/kg, po pretreated with compound followed by carrageenan challenge and measured after 4 hrs post-treatment by dial thickness gage", "assay_type": "functional", "in_short": "as §1"}, "Mus musculus [14]": {"tested_on": "Mus musculus", "assay": "Antiinflammatory activity in ICR mouse model of carrageenan-induced paw edema assessed as paw edema inhibition rate at 50 mg/kg, po pretreated with compound followed by carrageenan challenge and measured after 2 hrs post-treatment by dial thickness gage", "assay_type": "functional", "in_short": "as §1"}, "Mus musculus [15]": {"tested_on": "Mus musculus", "assay": "Antiinflammatory activity in ICR mouse model of carrageenan-induced paw edema assessed as paw edema inhibition rate at 50 mg/kg, po pretreated with compound followed by carrageenan challenge and measured after 3 hrs post-treatment by dial thickness gage", "assay_type": "functional", "in_short": "as §1"}, "Mus musculus [16]": {"species": "Mus musculus", "assay": "animal or person", "conditions": "po, 2 h, read-out: INH"}, "Mus musculus [17]": {"tested_on": "Mus musculus", "assay": "Antiinflammatory activity in mouse model of xylene-induced ear swelling assessed as inhibition of swelling by measuring weight of the ear at 100 mg/kg, ig pretreated for 90 mins followed by xylene challenge and measured after 30 mins relative to deoxy-limonin", "assay_type": "functional", "conditions": "time 120 min, 2 h", "in_short": "as §2"}}}
{"compound": "COc1ccc(CNCCC2OC(C)(C)[C@@H]3CC(=O)[C@]4(C)[C@H](CC[C@@]5(C)[C@H](c6ccoc6)OC(=O)[C@H]6O[C@]654)C23CO)cc1", "note": "(stereo partly drawn)", "values": [{"measurement": "inhibition", "setting": "Mus musculus [1]", "value": "Dose-dependent effect"}, {"measurement": "inhibition in vivo at 25 mg/kg", "setting": "Mus musculus [2]", "value": 43.4, "unit": "%"}, {"measurement": "inhibition in vivo at 100 mg/kg", "setting": "Mus musculus [3]", "value": 41.4, "unit": "%"}, {"measurement": "inhibition in vivo at 25 mg/kg", "setting": "Mus musculus [4]", "value": 9.77, "unit": "%"}, {"measurement": "inhibition in vivo at 100 mg/kg", "setting": "Mus musculus [5]", "value": 62, "unit": "%"}, {"measurement": "inhibition in vivo at 70 mg/kg", "setting": "Mus musculus [6]", "value": 81.5, "unit": "%"}, {"measurement": "inhibition in vivo at 50 mg/kg", "setting": "Mus musculus [7]", "value": 44.6, "unit": "%"}, {"measurement": "inhibition in vivo at 50 mg/kg", "setting": "Mus musculus [8]", "value": 15.6, "unit": "%"}, {"measurement": "inhibition in vivo at 100 mg/kg", "setting": "Mus musculus [9]", "value": 54.5, "unit": "%"}, {"measurement": "inhibition in vivo at 100 mg/kg", "setting": "Mus musculus [10]", "value": 27.3, "unit": "%"}, {"measurement": "inhibition in vivo at 25 mg/kg", "setting": "Mus musculus [11]", "value": 24.6, "unit": "%"}, {"measurement": "inhibition in vivo at 25 mg/kg", "setting": "Mus musculus [12]", "value": 5.75, "unit": "%"}, {"measurement": "inhibition in vivo at 100 mg/kg", "setting": "Mus musculus [13]", "value": 32, "unit": "%"}, {"measurement": "inhibition in vivo at 50 mg/kg", "setting": "Mus musculus [14]", "value": 33.3, "unit": "%"}, {"measurement": "inhibition in vivo at 50 mg/kg", "setting": "Mus musculus [15]", "value": 17.5, "unit": "%"}]}
{"compound": "COc1ccc(CN2CCC3OC(C)(C)[C@@H]4CC(=O)[C@@]5(C)C6=CC(=O)O[C@@H](c7ccoc7)[C@]6(C)CC[C@@H]5C34C2)cc1", "note": "(stereo partly drawn)", "values": [{"measurement": "inhibition in vivo at 70 mg/kg", "setting": "Mus musculus [6]", "value": 40, "unit": "%"}, {"measurement": "inhibition in vivo at 100 mg/kg", "setting": "Mus musculus [10]", "value": 32.5, "unit": "%"}]}
{"compound": "CC1(C)OC(CCNCCc2ccc(F)cc2)C2(CO)[C@H]3CC[C@]4(C)C(=CC(=O)O[C@H]4c4ccoc4)[C@]3(C)C(=O)C[C@@H]12", "note": "(stereo partly drawn)", "values": [{"measurement": "inhibition in vivo at 70 mg/kg", "setting": "Mus musculus [6]", "value": 30.1, "unit": "%"}, {"measurement": "inhibition in vivo at 100 mg/kg", "setting": "Mus musculus [10]", "value": 30, "unit": "%"}]}
{"compound": "COc1ccc(CCNCCC2OC(C)(C)[C@@H]3CC(=O)[C@@]4(C)C5=CC(=O)O[C@@H](c6ccoc6)[C@]5(C)CC[C@@H]4C23CO)cc1OC", "note": "(stereo partly drawn)", "values": [{"measurement": "inhibition in vivo at 70 mg/kg", "setting": "Mus musculus [6]", "value": 52.6, "unit": "%"}, {"measurement": "inhibition in vivo at 100 mg/kg", "setting": "Mus musculus [10]", "value": 37.9, "unit": "%"}]}
{"compound": "CC1(C)OC(CCNCc2ccc(F)cc2)C2(CO)[C@H]3CC[C@]4(C)C(=CC(=O)O[C@H]4c4ccoc4)[C@]3(C)C(=O)C[C@@H]12", "note": "(stereo partly drawn)", "values": [{"measurement": "inhibition in vivo at 70 mg/kg", "setting": "Mus musculus [6]", "value": 37, "unit": "%"}, {"measurement": "inhibition in vivo at 100 mg/kg", "setting": "Mus musculus [10]", "value": 29.5, "unit": "%"}]}
{"compound": "COc1ccc(CNCCC2OC(C)(C)[C@@H]3CC(=O)[C@@]4(C)C5=CC(=O)O[C@@H](c6ccoc6)[C@]5(C)CC[C@@H]4C23CO)cc1", "note": "(stereo partly drawn)", "values": [{"measurement": "inhibition in vivo at 70 mg/kg", "setting": "Mus musculus [6]", "value": 29.7, "unit": "%"}, {"measurement": "inhibition in vivo at 100 mg/kg", "setting": "Mus musculus [10]", "value": 24.8, "unit": "%"}]}
{"compound": "COc1ccc2cc([C@H](C)C(=O)O)ccc2c1", "note": "[NAPROXEN]", "values": [{"measurement": "inhibition in vivo at 150 mg/kg", "setting": "Mus musculus [16]", "value": 25, "unit": "%"}]}
{"compound": "CC1(C)OC2CCN(Cc3ccc(F)cc3)CC23[C@H]2CC[C@]4(C)C(=CC(=O)O[C@H]4c4ccoc4)[C@]2(C)C(=O)C[C@@H]13", "note": "(stereo partly drawn)", "values": [{"measurement": "inhibition in vivo at 70 mg/kg", "setting": "Mus musculus [6]", "value": 40.3, "unit": "%"}, {"measurement": "inhibition in vivo at 100 mg/kg", "setting": "Mus musculus [10]", "value": 28, "unit": "%"}]}
{"compound": "COc1cccc(CCNCCC2OC(C)(C)[C@@H]3CC(=O)[C@@]4(C)C5=CC(=O)O[C@@H](c6ccoc6)[C@]5(C)CC[C@@H]4C23CO)c1", "note": "(stereo partly drawn)", "values": [{"measurement": "inhibition", "setting": "Mus musculus [1]", "value": "Dose-dependent effect"}, {"measurement": "inhibition in vivo at 25 mg/kg", "setting": "Mus musculus [2]", "value": 51.5, "unit": "%"}, {"measurement": "inhibition in vivo at 100 mg/kg", "setting": "Mus musculus [3]", "value": 35.3, "unit": "%"}, {"measurement": "inhibition in vivo at 25 mg/kg", "setting": "Mus musculus [4]", "value": 12, "unit": "%"}, {"measurement": "inhibition in vivo at 100 mg/kg", "setting": "Mus musculus [5]", "value": 65.3, "unit": "%"}, {"measurement": "inhibition in vivo at 70 mg/kg", "setting": "Mus musculus [6]", "value": 52.6, "unit": "%"}, {"measurement": "fold change (FC)", "setting": "Mus musculus [17]", "value": 5}, {"measurement": "inhibition in vivo at 50 mg/kg", "setting": "Mus musculus [7]", "value": 55.6, "unit": "%"}, {"measurement": "inhibition in vivo at 100 mg/kg", "setting": "Mus musculus [9]", "value": 59.8, "unit": "%"}, {"measurement": "inhibition in vivo at 100 mg/kg", "setting": "Mus musculus [10]", "value": 51.5, "unit": "%"}, {"measurement": "inhibition in vivo at 25 mg/kg", "setting": "Mus musculus [11]", "value": 17.6, "unit": "%"}, {"measurement": "inhibition in vivo at 25 mg/kg", "setting": "Mus musculus [12]", "value": 5.43, "unit": "%"}, {"measurement": "inhibition in vivo at 100 mg/kg", "setting": "Mus musculus [13]", "value": 27.5, "unit": "%"}, {"measurement": "inhibition in vivo at 50 mg/kg", "setting": "Mus musculus [14]", "value": 27.3, "unit": "%"}, {"measurement": "inhibition in vivo at 50 mg/kg", "setting": "Mus musculus [15]", "value": 24.1, "unit": "%"}]}
